# Many of the other results were omitted from the sample, so hits are more common in it than they were.
# KDM4C inh – inhibitors of human demethylase GASC-1 KDM4C | Q9H3R0 | 96,000 compounds, 0.15% hits | inhibition, % at 12.5 µM | GST-KDM4C 2-372, H3K9me3 peptide, LANCE TR-FRET;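 active = mean replicate inhibition above about 25%, with at least 55% of replicates also reaching it, limit read from the data, passing the limit was not always enough; inconclusive = only one of those two conditions met; inactive = neither condition met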
#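 reagent = H3K9me3 peptide substrate, Fe(II), 2-oxoglutarate | system = GST-tagged GASC-1 (JMJD2C) catalytic fragment, aa 2-372 | amount = enzyme final amount 10 nM | read-out = Fall in 671/618 emission ratio as inhibition | medium = HEPES buffer, pH 7.5, plus ascorbate | schedule = 30 min reaction, 60 min detection, RT | measured by = LANCE TR-FRET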
# T cruzi growth-1 – inhibitors of T. cruzi proliferation. T. cruzi beta-gal in NIH3T3, GalScreen luminescence, 90 h. inhibition, % at 8.34 µM. 77,000 compounds, 5.9% hits. AID 624255;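 active = mean inhibition above about 93%, with at least 55% of replicates each passing it, limit read from the data, passing the limit was not always enough; inconclusive = only one of those two conditions holds; inactive = neither condition holds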
# IDH1 mut inh – IDH1 R132H (human) inhibition. IDH1 R132H reductase, diaphorase/resazurin fluorescence, 60 min. 70,000 compounds, 0.18% hits. inhibition, % at 10 µM. AID 624101. O75874; in the data active = inhibition above about 34%; inconclusive = no clear call, values can overlap the other calls; inactive = below about 11%
# Target sequence (O75874 whole entry R132H): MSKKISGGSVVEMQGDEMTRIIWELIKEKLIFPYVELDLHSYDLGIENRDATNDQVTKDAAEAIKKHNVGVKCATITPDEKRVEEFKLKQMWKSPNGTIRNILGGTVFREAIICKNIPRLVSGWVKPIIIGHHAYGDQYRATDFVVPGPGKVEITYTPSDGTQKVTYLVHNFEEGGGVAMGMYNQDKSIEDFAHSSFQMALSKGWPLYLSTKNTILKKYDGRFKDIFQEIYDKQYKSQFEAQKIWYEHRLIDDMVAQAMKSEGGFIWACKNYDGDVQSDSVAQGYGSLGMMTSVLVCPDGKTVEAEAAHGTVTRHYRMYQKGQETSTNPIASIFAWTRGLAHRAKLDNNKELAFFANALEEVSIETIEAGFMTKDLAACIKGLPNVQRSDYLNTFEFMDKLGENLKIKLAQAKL
# T cruzi growth-2 – Trypanosoma cruzi proliferation inhibition | shares compounds with T cruzi growth-1 | T. cruzi beta-gal in NIH3T3, GalScreen luminescence, 90 h | inhibition, % at 8.35 µM | 5,600 compounds, 72% hits;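 active = mean replicate inhibition above about 95% and at least 55% of replicates individually reaching it, limit read from the data; inconclusive = only one of the two criteria is met; inactive = neither criterion is met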
# T cruzi growth-3 – blocks T. cruzi growth in NIH3T3 host cells | T. cruzi beta-gal in NIH3T3, GalScreen luminescence, 90 h | AID 651740 | inhibition, % at 2.09 µM | shares compounds with T cruzi growth-1 | 5,600 compounds, 21% hits;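 active = mean inhibition above about 95%, with at least 55% of replicates also reaching it, limit read from the data; inconclusive = meets just one of the two conditions; inactive = meets neither condition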
# NIH3T3 tox – cytotoxicity in mouse NIH/3T3 fibroblasts; shares compounds with T cruzi growth-1; NIH/3T3 viability, CellTiter-Glo ATP luminescence, 90 h; cytotoxicity (signal decrease), % at 8.35 µM; 5,600 compounds, 14% hits;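 active = mean signal decrease across replicates above about 35% based on untreated-well scatter, with enough replicates individually passing, limit read from the data; inconclusive = no rule stated though some were filed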
# NIH3T3 tox 2 – NIH/3T3 (mouse) viability loss. 5,600 compounds, 56% hits. NIH/3T3 viability, CellTiter-Glo ATP luminescence, 90 h. shares compounds with T cruzi growth-1. inhibition, % at 24.9 µM;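 active = mean loss of cell viability signal at or above a set limit, and enough replicates individually reaching it; inconclusive = meets only the mean limit or only the replicate share; inactive = meets neither condition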
# Numbers stand for hits; 0 = inactive; ? = inconclusive; - = not tested or not shown.
SMILES,KDM4C inh,T cruzi growth-1,IDH1 mut inh,T cruzi growth-2,T cruzi growth-3,NIH3T3 tox,NIH3T3 tox 2
C[C@@H]1CN([C@H](C)CO)C(=O)c2cc(C#Cc3ccccc3)cnc2O[C@@H]1CN(C)S(=O)(=O)c1ccccc1F,-,0,0,-,-,-,-
CCCC#Cc1cnc2c(c1)C(=O)N([C@H](C)CO)C[C@H](C)[C@H](CN(C)S(=O)(=O)c1ccccc1)O2,0,0,0,-,-,-,-
CC(C)CC#Cc1ccc2c(c1)O[C@@H](CN(C)C(=O)Cc1ccncc1)[C@H](C)CN([C@@H](C)CO)S2(=O)=O,0,100,0,99,0,0,0
COCC#Cc1ccc2c(c1)O[C@H](CN(C)CC1CCOCC1)[C@H](C)CN([C@@H](C)CO)S2(=O)=O,0,0,-,-,-,-,-
O=C(Nc1ccc(F)cc1)N1CCCCN2[C@@H](CO)[C@H](c3ccc(C#Cc4ccccn4)cc3)[C@@H]2C1,0,123,-,107,0,0,0
Cc1ccc(S(=O)(=O)N2C[C@@H](O)COC[C@H]3O[C@H](CC(=O)NCc4ccc(Cl)c(Cl)c4)CC[C@@H]32)cc1,0,0,-,-,-,-,-
O=C(c1ccc(F)cc1)N1CCCCN2[C@H](C1)[C@@H](c1ccc(-c3ccc(F)cc3)cc1)[C@@H]2CO,-,98,-,103,0,43,103
C/C=C/c1ccc2c(c1)O[C@H](CN(C)S(=O)(=O)c1ccccc1OC)[C@H](C)CN([C@@H](C)CO)S2(=O)=O,0,0,0,-,-,-,-
CC(C)NC(=O)Nc1ccc2c(c1)C(=O)N([C@H](C)CO)C[C@@H](C)[C@@H](CN(C)C(=O)C1CCCCC1)OCCCC[C@@H](C)O2,0,0,0,-,-,-,-
C[C@H](CO)N1C[C@H](C)[C@@H](CN(C)Cc2cccnc2)Oc2cc(/C=C/c3ccccc3)ccc2S1(=O)=O,0,-,-,-,-,-,-
C/C=C/c1cnc2c(c1)C(=O)N([C@H](C)CO)C[C@H](C)[C@H](CN(C)Cc1ccc3c(c1)OCO3)O2,0,-,0,-,-,-,-
O=S(=O)(c1ccc(F)cc1)N1CCCCN2[C@H](CO)[C@H](c3ccc(C#CC4CC4)cc3)[C@@H]2C1,0,0,-,-,-,-,-
C[C@@H]1CN([C@@H](C)CO)S(=O)(=O)c2ccc(/C=C/c3ccccc3)cc2O[C@@H]1CN(C)C(=O)c1ccncc1,0,0,0,-,-,-,-
C[C@@H]1CN([C@H](C)CO)S(=O)(=O)c2ccc(C#Cc3ccccc3F)cc2O[C@H]1CN(C)C(=O)c1ccc2c(c1)OCO2,0,125,-,100,106,0,91
C[C@H]1CN([C@@H](C)CO)C(=O)c2cccc(NC(=O)Nc3ccc(F)cc3)c2O[C@@H]1CN(C)Cc1ccc(Oc2ccccc2)cc1,0,?,0,103,0,0,37
CC(C)CC#Cc1ccc2c(c1)O[C@@H](CN(C)C(=O)C1CCOCC1)[C@H](C)CN([C@@H](C)CO)S2(=O)=O,0,0,0,-,-,-,-
O=S(=O)(NCc1ccco1)c1ccc(Oc2ccccc2)cc1,-,-,0,-,-,-,-
Cc1ccc(NC(=O)CN(c2cc(Cl)c(Cl)cc2Cl)S(C)(=O)=O)cc1Cl,-,-,0,-,-,-,-
C[C@@H]1CN([C@H](C)CO)C(=O)c2cc(NS(=O)(=O)c3ccc(Cl)cc3)ccc2O[C@@H](C)CCCCO[C@H]1CN(C)S(=O)(=O)c1ccc(Cl)cc1,0,0,-,-,-,-,-
O=C(c1cccc(F)c1)N1CCCCN2[C@H](C1)[C@@H](c1ccc(-c3ccccc3)cc1)[C@@H]2CO,0,0,-,-,-,-,-
C[C@H]1CCCCO[C@H](CN(C)C(=O)Nc2ccc(C(F)(F)F)cc2)[C@@H](C)CN([C@@H](C)CO)C(=O)c2cc(NC(=O)Nc3ccc4c(c3)OCO4)ccc2O1,0,107,-,102,110,0,0
O=C(CSc1ccccn1)Nc1ccc(Oc2ccccc2)cc1,-,-,0,-,-,-,-
C[C@H]1CN([C@@H](C)CO)S(=O)(=O)c2ccc(C#CC3CC3)cc2O[C@@H]1CN(C)Cc1ccccc1,0,111.3,0,99.7,0,0,104.5
COc1ccc(-c2cc(C(F)F)n3ncc(C(=O)Nc4cccc(NC(C)=O)c4)c3n2)cc1,-,-,0,-,-,-,-
C[C@@H]1CN([C@H](C)CO)C(=O)c2cccc(NC(=O)c3ccc(-c4nccs4)cc3)c2O[C@H]1CN(C)C(=O)Nc1ccc(C(F)(F)F)cc1,?,115,-,100,0,0,72
SMILES,KDM4C inh,T cruzi growth-1,IDH1 mut inh,T cruzi growth-2,T cruzi growth-3,NIH3T3 tox,NIH3T3 tox 2
COc1ccc(CN(C)C[C@H]2OCCCC[C@@H](C)Oc3ccc(NC(=O)Nc4ccc5c(c4)OCO5)cc3C(=O)N([C@H](C)CO)C[C@@H]2C)cc1,0,0,0,-,-,-,-
O=C(c1ccc(F)cc1)N1CCCCN2[C@H](CO)[C@H](c3ccc(C#CC4(O)CCCC4)cc3)[C@@H]2C1,0,107,-,103,0,0,0
COc1cccc(S(=O)(=O)N(C)C[C@@H]2Oc3ncc(C#Cc4ccccc4)cc3C(=O)N([C@H](C)CO)C[C@@H]2C)c1,-,0,0,-,-,-,-
COc1ccccc1OCCn1c(S(=O)(=O)O)nc2ccccc21,-,-,0,-,-,-,-
COCCNC(=O)C[C@H]1C[C@@H]2c3cc(N(C)C)ccc3O[C@@H]2[C@H](CO)O1,0,-,0,-,-,-,-
O=C(NO)c1cccc(C(=O)N/N=C/c2cccc(Oc3ccccc3)c2)c1,-,-,0,-,-,-,-
COc1cccc(C(Nc2cc(C)ccn2)c2ccc3ccc(C)nc3c2O)c1 (stereo unspecified),-,-,0,-,-,-,-
Cc1ccc2nc(-c3ccc(NC(=O)C(C)Oc4ccc5c(C)cc(=O)oc5c4)cc3)sc2c1 (stereo unspecified),-,-,0,-,-,-,-
C[C@@H]1CN([C@H](C)CO)C(=O)c2cc(NC(=O)NC3CCCCC3)ccc2O[C@@H]1CN(C)Cc1ccc(-c2ccccc2)cc1,0,0,0,-,-,-,-
C[C@H]1CN([C@@H](C)CO)C(=O)c2cc(NC(=O)CCC(F)(F)F)ccc2O[C@@H]1CN(C)C(=O)Nc1ccc(C(F)(F)F)cc1,0,-,0,-,-,-,-
COc1ccc(/C=C/c2cc(OC)cc3c2CCC(C)(C)O3)cc1,-,-,0,-,-,-,-
COc1cc2c(cc1NC(=O)COC(C)=O)oc1ccccc12,-,-,0,-,-,-,-
C[C@H]1CN([C@@H](C)CO)C(=O)c2cccc(NC(=O)c3ccncc3)c2O[C@@H]1CN(C)Cc1ccc(Cl)c(Cl)c1,0,0,0,-,-,-,-
Cc1ccc([N+](=O)[O-])cc1NC(=O)C1(c2ccccc2)CCN(S(=O)(=O)c2ccccc2)CC1,-,-,0,-,-,-,-
O=C(NC[C@@H]1[C@H](c2ccccc2)[C@H](CO)N1C(=O)Cc1cccnc1)C1CC1,0,0,-,-,-,-,-
N#C[C@H]1[C@@H](c2ccc(-c3ccncc3)cc2)[C@@H](CO)N1C(=O)Cc1ccccc1,0,?,-,104,0,0,44
CC(=O)c1ccc(NC(=O)c2ccc(CSc3nc4ccc([N+](=O)[O-])cc4s3)cc2)cc1,-,-,0,-,-,-,-
OC[C@H]1[C@@H](c2ccc(C#Cc3ccccc3F)cc2)[C@@H]2CN(CC3CCOCC3)CCCCN12,0,0,-,-,-,-,-
CCN1CCN(C(=O)CSc2nc(-c3ccc(OC)c(OC)c3)cc(C(F)(F)F)n2)CC1,-,-,0,-,-,-,-
COc1ccc(S(=O)(=O)N(C)C[C@H]2Oc3cc(C4=CCCC4)ccc3S(=O)(=O)N([C@H](C)CO)C[C@@H]2C)cc1,0,0,0,-,-,-,-
C[C@@H]1CN([C@H](C)CO)C(=O)c2cc(C#Cc3ccccc3F)cnc2O[C@H]1CN(C)S(=O)(=O)c1ccccc1F,0,114,0,110,0,39,?

# Bioassay records: PubChem, Broad Institute
